Laboratory results from ChEMBL document CHEMBL3739254, “Synthesis of apoptotic chalcone analogues in HepG2 human hepatocellular carcinoma cells” (Bioorg Med Chem Lett, 2015).
Active and inactive are the calls of the source. The rule behind the calls is not given here.

What was measured:
HepG2 [1] = test: Cytotoxicity against human HepG2 cells assessed as cell viability at 5 to 100 uM after 24 hrs by MTT assay relative to control; type: functional, cell-based
Method in brief: (§1)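 HepG2 cells kept in DMEM with 10% FBS and penicillin/streptomycin at 37 °C under 5% CO2. Cells were exposed for 24 h to chalcone analogues at various concentrations, up to 100 µM, and viability was then read by MTT assay.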

HepG2 [2] = test: Cytotoxicity against human HepG2 cells assessed as cell viability at 5 to 100 uM after 24 hrs by MTT assay; type: functional; method in brief: as §1
HepG2 [3] = test: Cytotoxicity against human HepG2 cells assessed as cell viability at 100 uM after 24 hrs by MTT assay; type: functional; details: HepG2, 24 h, read-out: GI; method in brief: as §1
HepG2 [4] = test: Induction of apoptosis in human HepG2 cells assessed as progressive condensation at 25 to 50 uM by phase contrast microscopic analysis; type: functional, cell-based
HepG2 [5] = test: Induction of apoptosis in human HepG2 cells assessed as early apoptotic cells at 25 uM by annexin V-FITC/propidium iodide staining-based flow cytometric analysis (reference value: 1.9 +/- 0.5%); type: functional
HepG2 [6] = test: Induction of apoptosis in human HepG2 cells assessed as increase in Bax/Bcl2 ratio at 25 to 50 uM after 24 hrs by Western blot analysis; type: functional, cell-based
Method in brief: (§2)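 HepG2 cells were grown in 60 mm dishes and treated at 25 and 50 µM for 24 h. Whole-cell extracts were made in RIPA buffer with 1× protease inhibitor cocktail and 1 mM PMSF. Lysates (20 µg) were run on SDS–PAGE and transferred to PVDF. Blots were probed with epitope-specific antibodies against GAPDH and the target proteins and detected by ECL.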

HepG2 [7] = test: Induction of apoptosis in human HepG2 cells assessed as cleavage of caspase-3 at 25 to 50 uM after 24 hrs by Western blot analysis; type: functional, cell-based; method in brief: as §2
HepG2 [8] = test: Induction of apoptosis in human HepG2 cells assessed as cleavage of caspase-8 at 25 to 50 uM after 24 hrs by Western blot analysis; type: functional, cell-based; method in brief: as §2
LLC-PK1 = test: Cytotoxicity against porcine LLC-PK1 cells assessed as cell viability after 24 hrs by MTT assay; type: cell-based; details: Sus scrofa, LLC-PK1, 24 h
HepG2 [9] = test: Cytotoxicity against human HepG2 cells assessed as cell viability at 50 uM after 24 hrs by MTT assay; type: functional; details: HepG2, 24 h, read-out: GI; method in brief: as §1
HepG2 [10] = test: Induction of apoptosis in human HepG2 cells assessed as karyorrhexis at 25 to 50 uM by phase contrast microscopic analysis; type: functional, cell-based
HepG2 [11] = test: Induction of apoptosis in human HepG2 cells assessed as cleavage of PARP at 25 to 50 uM after 24 hrs by Western blot analysis; type: functional, cell-based; method in brief: as §2
HepG2 [12] = test: Cytotoxicity against human HepG2 cells assessed as cell viability after 24 hrs by MTT assay; type: functional, cell-based; details: HepG2, 24 h; method in brief: as §1
HepG2 [13] = test: Induction of apoptosis in human HepG2 cells assessed as cleavage of caspase-9 at 25 to 50 uM after 24 hrs by Western blot analysis; type: functional, cell-based; method in brief: as §2
HepG2 [14] = test: Induction of apoptosis in human HepG2 cells assessed as early apoptotic cells at 50 uM by annexin V-FITC/propidium iodide staining-based flow cytometric analysis (reference value: 1.9 +/- 0.5%); type: functional
HepG2 [15] = test: Induction of apoptosis in human HepG2 cells assessed as cell shrinking at 25 to 50 uM by phase contrast microscopic analysis; type: functional, cell-based

## CCn1c2ccccc2c2cc(/C=C/C(=O)c3ccc(Cl)cc3)ccc21
HepG2 [1]
  growth inhibition (GI): inactive

## O=C(/C=C/c1ccc2ccccc2c1)c1ccc(Br)cc1
HepG2 [1]
  growth inhibition (GI): inactive

## CCn1c2ccccc2c2cc(/C=C/C(=O)c3ccc(OC)c(OC)c3)ccc21
HepG2 [1]
  growth inhibition (GI): inactive

## COc1ccc(C(=O)/C=C/c2ccc(-c3ccccc3)cc2)cc1OC
HepG2 [1]
  growth inhibition (GI): inactive

## O=C(/C=C/c1ccc(-c2ccccc2)cc1)c1ccc(Cl)cc1
HepG2 [1]
  growth inhibition (GI): inactive

## O=C(/C=C/c1ccc2ccccc2c1)c1ccc(Cl)cc1
HepG2 [1]
  growth inhibition (GI): inactive

## COc1cc(/C=C/C(=O)c2ccc(Br)cc2)cc(OC)c1Br
HepG2 [2]
  growth inhibition (GI): >50%

## COc1cccc(C(=O)/C=C/c2cc(OC)c(Br)c(OC)c2)c1
HepG2 [2]
  growth inhibition (GI): >50%
HepG2 [3]
  inhibition of growth at 100 µM: 98%
HepG2 [4]
  Activity: Active
HepG2 [5]
  Activity: 8.5%
HepG2 [6]
  Activity: Active
HepG2 [7]
  Activity: Active
HepG2 [8]
  Activity: Active
LLC-PK1
  IC50: 83 µM
HepG2 [9]
  inhibition of growth at 50 µM: ≤ 91%
HepG2 [10]
  Activity: Active
HepG2 [11]
  Activity: Active
HepG2 [12]
  IC50: 26 µM
HepG2 [13]
  Activity: inactive
HepG2 [14]
  Activity: 31.2%
HepG2 [15]
  Activity: Active
